Results reported in ChEMBL document CHEMBL5055647, “Identification and Biological Activity of NFAT-133 Congeners from Streptomyces pactum” (J Nat Prod, 2021).
Calls of active or inactive are those of the source. No cut-off for these calls is given here.

Legend:
Staphylococcus aureus = assay: Antibacterial activity against Staphylococcus aureus ATCC 12600 by Whatman paper based disk diffusion assay; format: functional, organism-based
Procedure, shortened: (§1)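 Test strains grown overnight in LB at 30 °C, 200 rpm; 100 μL culture mixed into 10 mL warm 0.7% LB soft agar and plated. Paper disks loaded with 10 μL of 10 mM compound solution, plates incubated at 37 °C; activity judged by presence and diameter of inhibition zone. Ampicillin (2 mg/mL) positive control.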

Bacillus subtilis = assay: Antibacterial activity against Bacillus subtilis ATCC 6051 by Whatman paper based disk diffusion assay; format: functional, organism-based; procedure, shortened: as §1
Escherichia coli = assay: Antibacterial activity against Escherichia coli ATCC 11775 by Whatman paper based disk diffusion assay; format: functional, organism-based; procedure, shortened: as §1
Pseudomonas aeruginosa = assay: Antibacterial activity against Pseudomonas aeruginosa ATCC 9721 by Whatman paper based disk diffusion assay; format: functional, organism-based; procedure, shortened: as §1
RAW264.7 [1] = assay: Cytotoxicity against mouse RAW264.7 cells up to 50 uM by MTT assay; format: cell-based; settings: raw264.7, 50 µM
Procedure, shortened: (§2)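 Cells kept in high-glucose DMEM with 10% heat-inactivated FBS, streptomycin, amphotericin B, 37 °C, 5% CO2; exponential-phase cells seeded ~1.0 × 10^4/well, grown 12 h, then exposed to serial dilutions of compound; medium-only controls. Viability by MTT, absorbance 490 nm.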

HeLa = assay: Cytotoxicity against human HeLa cells up to 50 uM by MTT assay; format: functional, cell-based; procedure, shortened: as §2
NCI-H460 = assay: Cytotoxicity against human NCI-H460 cells up to 50 uM by MTT assay; format: functional, cell-based; procedure, shortened: as §2
MCF7 = assay: Cytotoxicity against human MCF7 cells up to 50 uM by MTT assay; format: functional, cell-based; procedure, shortened: as §2
RAW264.7 [2] = assay: Inhibition of LPS-induced NO production in mouse RAW264.7 cells preincubated for 1 hr followed by LPS stimulation measured after 24 hrs by Griess reagent based assay; format: functional, cell-based; settings: time 25.0 hrs
Procedure, shortened: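 Murine macrophages seeded ~1 × 10^4/well, grown 12 h, pretreated with compound 1 h, then LPS 25 ng/mL added for 24 h. Supernatant nitrite measured by Griess reagent (1:1, 37 °C, 15 min, dark), absorbance 520 nm, quantified against 0–100 μM sodium nitrite standards; mean ± SD of independent experiments, t-test, p < 0.05.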

Row | SMILES | Activity (Staphylococcus aureus) | Activity (Bacillus subtilis) | Activity (Escherichia coli) | Activity (Pseudomonas aeruginosa) | Activity (RAW264.7 [1]) | Activity (HeLa) | Activity (NCI-H460) | Activity (MCF7) | inhibition (RAW264.7 [2])
1 | CC(=O)[C@@H](C)[C@H](O)[C@@H](C)c1ccc(C)cc1/C=C/CO | inactive | inactive | inactive | inactive | Non-Toxic | inactive | inactive | inactive | Dose-dependent effect
2 | C=C[C@H](O)c1cc(C)ccc1[C@H](C)[C@@H](O)[C@H](C)C(C)=O | inactive | inactive | inactive | inactive | Non-Toxic | inactive | inactive | inactive | Dose-dependent effect
3 | CC(=O)[C@@H](C)[C@@H]1O[C@H](CCO)c2cc(C)ccc2[C@@H]1C | inactive | inactive | inactive | inactive | Non-Toxic | inactive | inactive | inactive | Dose-dependent effect
4 | CC(=O)[C@@H](C)[C@@H]1O[C@@H](CCO)c2cc(C)ccc2[C@@H]1C | inactive | inactive | inactive | inactive | Non-Toxic | inactive | inactive | inactive | Dose-dependent effect
